These results are taken from ChEMBL document CHEMBL1125651, “Nucleosides and nucleotides. 95. Improved synthesis of 1-(2-azido-2-deoxy-beta-D-arabinofuranosyl)cytosine (cytarazid) and -thymine. Inhibitory spectrum of cytarazid on the growth of various human tumor cells in vitro” (J Med Chem, 1991).

The test system of test [1] is U2OS. Put plainly: In vitro inhibitory effect measured against human osteosarcoma U20-S tumor cells at 100 ug/mL. The test is classed as functional. The procedure, abridged: (§1)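 MTT viability assay after 72 h exposure at 37 °C in a CO2 incubator. Cells at 1 × 10^4 cells/mL in RPMI 1640 with 10% heat-inactivated FBS and 50 μg/mL kanamycin. Percent inhibition = [1 − OD570 of sample/OD570 of untreated control] × 100. Representative of three separate experiments.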

For test [2], the system named is HOS. Put plainly: In vitro inhibitory effect measured against human osteosarcoma HOS tumor cells at 100 ug/mL. It counts as functional. The procedure, abridged: as §1
The subject of another test is SK-ES1. Put plainly: In vitro inhibitory effect measured against human osteosarcoma SK-ES-1 tumor cells. The test is classed as functional, cell-based. The gist of the method: (§2)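 Cells seeded at 1 × 10^4 cells/mL in RPMI 1640 with 10% heat-inactivated FBS and 50 μg/mL kanamycin. Cultured 72 h at 37 °C in a CO2 incubator with a range of compound concentrations. Viability read by MTT colorimetric assay at OD 570 nm against untreated control wells. IC50 is the μg/mL concentration giving 50% growth inhibition; representative of three separate experiments.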

Another test relates to MKN-28. Put plainly: In vitro inhibitory effect measured against human stomach adenocarcinoma MKN-28 tumor cells. The test is classed as functional, cell-based. The procedure, abridged:
as §2

Test [3] deals with NUGC-4. Kind of test: In vitro inhibitory effect measured against human stomach adenocarcinoma NUGC-4 tumor cells at 100 ug/mL. It counts as functional. The procedure, abridged: as §1
The next test relates to SAOS-2. Put plainly: In vitro inhibitory effect measured against human osteosarcoma SAOS-2 tumor cells. The test is classed as functional, cell-based. The gist of the method: as §2
Test [4] deals with OST. Kind of test: In vitro inhibitory effect measured against human osteosarcoma OST tumor cells at 100 ug/mL. It counts as functional. The gist of the method:
as §1

The subject of the next test is PC-9. Kind of test: In vitro inhibitory effect measured against human lung adenocarcinoma PC-9 tumor cells. The test is classed as functional, cell-based. The gist of the method:
as §2

Test [5] relates to PC-13. Put plainly: In vitro inhibitory effect measured against human lung large-cell carcinoma PC-13 tumor cells at 100 ug/mL. The test is classed as functional. The gist of the method:
as §1

Another test concerns HOS-TE85. Put plainly: In vitro inhibitory effect measured against human osteosarcoma MNNG-HOS tumor cells. The test is classed as functional, cell-based. The procedure, abridged:
as §2

The subject of test [6] is QG-56. Put plainly: In vitro inhibitory effect measured against human lung suamous-cell carcinoma QG-56 tumor cells at 100 ug/mL. The test is classed as functional. The gist of the method: as §1
In another test the test system is NCC. Put plainly: In vitro inhibitory effect measured against human renal cell carcinoma NCC-nu tumor cells. It counts as functional, cell-based. The gist of the method:
as §2

A further test deals with KHOS-321H. Put plainly: In vitro inhibitory effect measured against human osteosarcoma KHOS-321H tumor cells. It counts as functional, cell-based. The gist of the method: as §2
A further test deals with HT-1080. Kind of test: In vitro inhibitory effect measured against human fibrosarcoma HT1080 tumor cells. The test is classed as functional, cell-based. The procedure, abridged:
as §2

In test [7] the test system is MFH-ST. Kind of test: In vitro inhibitory effect measured against human malignant fibrous histiocytoma MFH-ST tumor cells at 100 ug/mL. It counts as functional. The gist of the method:
as §1

For a further test, the system named is PC-8. Put plainly: In vitro inhibitory effect measured against human lung adenocarcinoma PC-8 tumor cells. It counts as functional, cell-based. The procedure, abridged: as §2
Test [8] deals with PC-3. Put plainly: In vitro inhibitory effect measured against human lung adenocarcinoma PC-3 tumor cells at 100 ug/mL. The test is classed as functional. The procedure, abridged:
as §1

The subject of test [9] is MG-63. Kind of test: In vitro inhibitory effect measured against human osteosarcoma MG-63 tumor cells at 100 ug/mL. The test is classed as functional. The gist of the method: as §1
Test [10] has as its system ST-KM-1. Put plainly: In vitro inhibitory effect measured against human stomach adenocarcinoma ST-KM tumor cells at 100 ug/mL. The test is classed as functional. The procedure, abridged:
as §1

The subject of test [11] is HOS. Kind of test: In vitro inhibitory effect measured against human osteosarcoma HOS tumor cells. It counts as functional, cell-based. The procedure, abridged: as §2
The subject of test [12] is U2OS. Put plainly: In vitro inhibitory effect measured against human osteosarcoma U20-S tumor cells. It counts as functional, cell-based. The gist of the method:
as §2

Another test relates to T-24. Kind of test: In vitro inhibitory effect measured against human bladder transitional cell carcinoma T-24 tumor cells. The test is classed as functional, cell-based. The procedure, abridged: as §2
The test system of test [13] is QG-56. Kind of test: In vitro inhibitory effect measured against human lung suamous-cell carcinoma QG-56 tumor cells. The test is classed as functional, cell-based. The gist of the method:
as §2

The subject of a further test is PC-6. Put plainly: In vitro inhibitory effect measured against human lung small-cell carcinoma PC-6 tumor cells. It counts as functional, cell-based. The gist of the method: as §2
In test [14] the test system is MG-63. Kind of test: In vitro inhibitory effect measured against human osteosarcoma MG-63 tumor cells. It counts as functional, cell-based. The gist of the method:
as §2

Test [15] deals with PC-3. Kind of test: In vitro inhibitory effect measured against human lung adenocarcinoma PC-3 tumor cells. It counts as functional, cell-based. The gist of the method:
as §2

In test [16] the test system is ST-KM-1. Put plainly: In vitro inhibitory effect measured against human stomach adenocarcinoma ST-KM tumor cells. The test is classed as functional, cell-based. The gist of the method:
as §2

Test [17] deals with PC-13. Put plainly: In vitro inhibitory effect measured against human lung large-cell carcinoma PC-13 tumor cells. It counts as functional, cell-based. The gist of the method:
as §2

In test [18] the test system is NUGC-4. Kind of test: In vitro inhibitory effect measured against human stomach adenocarcinoma NUGC-4 tumor cells. It counts as functional, cell-based. The procedure, abridged: as §2
Test [19] deals with OST. Put plainly: In vitro inhibitory effect measured against human osteosarcoma OST tumor cells. It counts as functional, cell-based. The gist of the method: as §2
Test [20] deals with MFH-ST. Kind of test: In vitro inhibitory effect measured against human malignant fibrous histiocytoma MFH-ST tumor cells. The test is classed as functional, cell-based. The gist of the method:
as §2

In brackets after ≈: the same amount, converted by molar mass.

In the case of `Nc1ccn([C@@H]2O[C@H](CO)[C@@H](O)[C@@H]2O)c(=O)n1` [CYTARABINE], the inhibition at 100 µg/mL turned out to be 43.9% with U2OS [1]; 45.4% in the test with HOS [2]; 49.9% in the test with NUGC-4 [3]; 48% with OST [4]; 40% with PC-13 [5]; 24.4% in the test with QG-56 [6]. In addition, the inhibition at 100 µg/mL amounted to 47.9% in the test on MFH-ST [7], 46.2% in the test on PC-3 [8], 29.5% with MG-63 [9] and 48.6% with ST-KM-1 [10]. The half-inhibitory concentration (IC50) in the test with SK-ES1 came to 0.09 µg/mL (≈ 0.37 µM); in the test with MKN-28, 4.5 µg/mL (≈ 18.5 µM); in the test with SAOS-2, 2.7 µg/mL (≈ 11.1 µM); with PC-9, 1.6 µg/mL (≈ 6.58 µM); in the test with HOS-TE85, 2.6 µg/mL (≈ 10.7 µM); in the test with NCC, 0.13 µg/mL (≈ 0.534 µM). Also, the IC50 in the test on KHOS-321H stood at 0.27 µg/mL (≈ 1.11 µM); in the test on HT-1080 it was 0.13 µg/mL (≈ 0.534 µM); with PC-8, 0.28 µg/mL (≈ 1.15 µM).
Turning to `[N-]=[N+]=N[C@H]1[C@H](O)[C@@H](CO)O[C@H]1n1ccc(N)nc1=O` [CYTARAZID], the IC50 in the test with HOS [11] is 9.4 µg/mL (≈ 35 µM); with U2OS [12] it was 14 µg/mL (≈ 52.2 µM); in the test with SK-ES1, 1.1 µg/mL (≈ 4.1 µM); in the test on MKN-28 it was 2.2 µg/mL (≈ 8.2 µM); with SAOS-2 it was 2.8 µg/mL (≈ 10.4 µM); with T-24, 0.56 µg/mL (≈ 2.09 µM). In addition, the IC50 is 1 µg/mL (≈ 3.73 µM) in the test on PC-9; 5.4 µg/mL (≈ 20.1 µM) with QG-56 [13]; 1.5 µg/mL (≈ 5.59 µM) in the test with HOS-TE85; 18 µg/mL (≈ 67.1 µM) in the test with PC-6; 30 µg/mL (≈ 112 µM) with MG-63 [14]; 1.8 µg/mL (≈ 6.71 µM) in the test on NCC. Also, the half-maximal inhibitory concentration (IC50) in the test with PC-3 [15] is 18 µg/mL (≈ 67.1 µM); with KHOS-321H, 0.62 µg/mL (≈ 2.31 µM); with HT-1080, 1.6 µg/mL (≈ 5.96 µM); in the test on ST-KM-1 [16], 1.1 µg/mL (≈ 4.1 µM); in the test on PC-13 [17] it was 18 µg/mL (≈ 67.1 µM); in the test with NUGC-4 [18], 1.4 µg/mL (≈ 5.22 µM). The concentration for half-maximal inhibition (IC50) worked out at 1.2 µg/mL (≈ 4.47 µM) in the test on PC-8, 6.4 µg/mL (≈ 23.9 µM) with OST [19] and 14 µg/mL (≈ 52.2 µM) with MFH-ST [20].
